The results in this text go back to PubChem BioAssay AID617 (SRMLSC, 2007).

By IC50 is commonly meant the concentration at which inhibition is half-maximal.

In this assay the test system is E. coli BW25113 ΔtolC growth inhibition, OD615. Kind of assay: E. coli ΔtolC antibacterial growth inhibition – strain BW25113 ΔtolC::kan, dose response (AID 617). The method, boiled down: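 System: E. coli BW25113 ΔtolC::kan bacteria. Amount: 1:1000 diluted subculture inoculum. Medium: LB broth supplemented with kanamycin at 50 µg/mL. Compound dosing: serial dilution series of compound. Schedule: 20 h exposure at 37 °C. Detection: OD615. Measure: IC50 of bacterial growth inhibition. Benchmarks: chloramphenicol control, 30 µM final.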
Take `CCCCCCC(=O)N1CCC(c2nc3c(nnn3Cc3ccccc3Cl)c(=O)[nH]2)CC1`: the IC50 was 6.36 µM. As for `CCOC(=O)c1ccccc1NC(=O)C(C)Oc1ccccc1` (stereo not drawn), the IC50 was 30.3 µM. Next, `C=CCOC(=O)C(C#N)c1nc2ccccc2nc1N1CCCC1` (stereo not drawn): 8.74 µM; `O=C(COc1ccccc1)Nc1ccccc1N1CCCCC1`: 25.6 µM; `Cc1csc(NC(=O)C2CCCN(S(=O)(=O)c3ccc(Br)s3)C2)n1` (stereo not drawn): 12.2 µM. Next, `COc1cccc(-c2nnc(NC(=O)c3ccc(S(=O)(=O)N(CC(C)C)CC(C)C)cc3)o2)c1`: 0.91 µM; `CN(C)C1(c2nnnn2CCOC(=O)Nc2ccc(Cl)cc2)CCCCC1`: 8.24 µM; `COc1ccccc1C(=O)Nc1nnc(-c2ccc3c(c2)CCCC3)o1`: 6.32 µM. The figure for `O=C(CCn1c(=O)oc2ccccc21)N1CCN(C(c2ccccc2)c2ccccc2)CC1` is 29 µM. With `N#Cc1nc(-c2ccc(OCc3ccccc3Cl)cc2)oc1NCCCn1ccnc1`, the IC50 was 5.13 µM. The figure for `Cc1cc(Cl)ccc1OCC(=O)Nc1ccccc1N1CCOCC1` is 8.64 µM; for `Cc1ccc(Cn2ccc(NC(=O)c3cc(CC(C)C)on3)n2)cc1` it is 8.54 µM; for `CCc1ccc2oc(=O)cc(CN(C)Cc3ccccc3)c2c1` it is 12.9 µM. Next, `O=C(Cn1c2c(c(-c3ccccc3)cc1=O)CCCC2)N1CCCCCC1`: 6.09 µM.

For `O=C(Nc1cccc(S(=O)(=O)c2cccc(NC(=O)C3CC3)c2)c1)C1CC1`, the IC50 is 5.25 µM. The figure for `CCOc1ccccc1N1CCN(Cc2ccc(Br)s2)CC1` is 26.6 µM; for `COc1cccc(C2/C(=C(/O)c3ccc(C)cc3)C(=O)C(=O)N2Cc2ccco2)c1` (stereo not drawn) it is 4.54 µM.

On to `N#Cc1c(NC(NC(=O)c2ccco2)C(=O)c2ccccc2)sc2c1CCCC2` (stereo not drawn), for which the IC50 is 13.5 µM. Next, `COc1ccc(CNc2nc3c(c(=O)n(Cc4ccc(F)cc4)c(=O)n3C)n2C)cc1`: 22.5 µM. The figure for `CCN(C(=O)c1cc2cc3ccc(C)cc3nc2o1)c1ccc(OC)cc1` is 19 µM; for `CCCc1ccc(OCc2ccc(C(=O)N3CCN(c4ccccn4)CC3)o2)c(OC)c1` it is 7.15 µM. For the molecule `CC1CCCN(S(=O)(=O)c2ccc(C(=O)Nc3nnc(-c4ccccc4Cl)o3)cc2)C1` (stereo not drawn), the IC50 was 0.41 µM. The figure for `CCOC(=O)Cc1nnc2c(Nc3ccccc3F)nc3nonc3n12` is 6.82 µM.

For the molecule `Cc1ccc(S(=O)(=O)Nc2cccc3ncccc23)s1`, the IC50 was 1.65 µM. As for `CCN(CC)S(=O)(=O)c1ccc2[nH]cc(C(=O)NCCC3=CCCCC3)c(=O)c2c1`, the IC50 was 5.15 µM. Next, `CCOC(=O)Nc1ccc2c(c1)N(C(=O)N1CCN(C)CC1)c1ccccc1S2`: 36.9 µM; `Cn1c(C(=O)N2CCN(c3cccc(C(F)(F)F)c3)CC2)cc2sccc21`: 15.4 µM; `CC1=CCC(COC(=O)Nc2ccccc2)CC1` (stereo not drawn): 26.8 µM.

With `COc1ccc(C)cc1NC(=O)CSc1nnc(COc2ccccc2)n1Cc1ccco1`, the IC50 was 22 µM. Next, `CC(C)C(c1nnnn1C1CCCC1)N1CCCc2ccccc21` (stereo not drawn): 15.7 µM; `O=C(Nc1nc(-c2ccccn2)cs1)C1COc2ccccc2O1` (stereo not drawn): 0.97 µM. `O=C1CCCC2=C1C(c1cccs1)n1nc(SCc3ccccc3)nc1N2` (stereo not drawn): the half-inhibitory concentration (IC50) is 15.8 µM. The figure for `O=C(Nc1nc2ccccc2n1CCOc1ccc(Cl)cc1)c1ccco1` is 25.2 µM; for `C=CCOC(=O)C(C#N)c1nc2ccccc2nc1N1CCN(Cc2ccccc2)CC1` (stereo not drawn) it is 17.2 µM. With `CCCCCCc1ccc(-c2ncc(N)cn2)cc1`, the IC50 was 16.6 µM. The figure for `Cn1c(=O)n(CCCOc2ccc(Br)cc2)c2ccccc21` is 13.8 µM; for `CCC(C(=O)Nc1ccccc1OC)n1c(C(=O)OC)cc2ccsc21` (stereo not drawn) it is 10.9 µM; for `O=C(NC1CCCCCCC1)c1ccccc1O` it is 9.01 µM. The figure for `Oc1c(C(c2cccs2)N2CCN(c3cccc(Cl)c3)CC2)sc2ncnn12` (stereo not drawn) is 13.9 µM. The figure for `Cc1ccccc1-c1nc(CN2CCC(C(=O)NCCC3=CCCCC3)CC2)c(C)o1` is 13.9 µM; for `COC(=O)c1ccc(CSc2nc3ccccc3o2)cc1` it is 20.2 µM; for `CCOC(=O)c1cnc(-n2nc(C)cc2C)nc1NCc1ccccc1` it is 0.68 µM. As for `CC1(C)Cc2c(sc3c2c(=N)n(Cc2ccco2)c(=O)n3Cc2ccc(Cl)cc2)CO1`, the IC50 is 13.3 µM.

Turning to `CCCCCCOC(=O)C(C#N)c1nc2ccccc2nc1N1CCN(C)CC1` (stereo not drawn), the IC50 is 12.9 µM. Next, `c1ccc(CC2CCN(c3nnnn3-c3ccccc3)CC2)cc1`: 9.95 µM; `Cc1cccc(-n2ncc3c(NCc4ccc5c(c4)OCO5)ncnc32)c1`: 8.94 µM.

Regarding `Cc1cc(NS(=O)(=O)c2ccc(NC(=O)COc3ccccc3C(C)C)cc2)no1`, the IC50 is 16.5 µM. Take `CCn1cc(C(=O)O)c(=O)c2cnc(N3CCN(C(=O)Nc4ccccc4)CC3)nc21`: the IC50 is 1.01 µM. The figure for `CCCN(CCC)S(=O)(=O)c1ccc(C(=O)Nc2nnc(-c3cccc(OC)c3)o2)cc1` is 0.26 µM; for `O=C(COc1ccc2ccccc2c1Br)N1CCN(c2ccccn2)CC1` it is 10.5 µM; for `Cc1ccc2c(c1)[nH]c1c(N3CCN(Cc4ccccc4)CC3)ncnc12` it is 39.1 µM. The figure for `Clc1ccc2[nH]c3c(c2c1)CCc1cn[nH]c1-3` is 6.49 µM; for `c1ccc(N2CCN(c3ncnc4c3oc3ccccc34)CC2)cc1` it is 40.5 µM. On to `Nc1c(C(=O)NCCc2ccccc2)c2nc3ccccc3nc2n1CCN1CCOCC1`, for which the IC50 is 12.4 µM. For the molecule `CCn1cc(C(=O)Nc2nncs2)c(=O)c2cc(F)c(N3CCN(C(=O)c4ccco4)CC3)cc21`, the IC50 is 0.19 µM. Regarding `Cc1[nH]n2c(=O)c3c(nc2c1-c1ccc(Cl)cc1)CCC3`, the IC50 was 4.09 µM. Regarding `CC(C)(C)c1ccc(Cn2nnc3c(=O)[nH]c(C4CCCN(C(=O)Cc5cccs5)C4)nc32)cc1` (stereo not drawn), the IC50 is 15.6 µM.

Take `CCOC(=O)c1cccc2c1-c1ccccc1/C2=N/O`: the IC50 was 97.1 µM. For the molecule `COc1ccc(Cn2c(=O)sc3ccccc32)cc1`, the IC50 is 61.7 µM. The figure for `COc1ccccc1Cc1nc(-c2ccc(Br)o2)no1` is 19.7 µM; for `COc1cccc(NC(=O)Nc2nnc(N3CCCCC3C)s2)c1` (stereo not drawn) it is 8.43 µM. For `Cc1cc(C)c(C#N)c(SCS(=O)c2ccc(C(C)(C)C)cc2)n1` (stereo not drawn), the IC50 is 40.1 µM. As to `CCCCSC1=C(C#N)C(c2ccccc2C)C(C(=O)OCC)C(=O)N1` (stereo not drawn), the IC50 was 11.5 µM. The figure for `COCc1nnc(NC(=O)c2ccc(S(=O)(=O)N(C)c3ccccc3)cc2)o1` is 6.56 µM. Regarding `Cc1ccc(Cn2ncn3c(cc4ccccc43)c2=O)cc1`, the IC50 is 14.1 µM. The figure for `CCCCCC(=O)Nc1ccccc1N1CCN(c2ccccc2)CC1` is 20.6 µM; for `CCOC(=O)c1ccc(-n2[nH]c(-c3ccccc3)cc2=O)cc1` it is 8.26 µM; for `N#Cc1nc(Cc2ccccc2)oc1NCc1ccccc1Cl` it is 4.79 µM. As to `COc1ccc(C2(O)CC3CCC(C2)N3c2nc(C)cc(C)c2C#N)cc1` (stereo not drawn), the IC50 is 24.6 µM. The figure for `CCCCN(CCCNC(=O)CN1C(=O)COc2ccccc21)c1ccccc1` is 38.9 µM. For the molecule `COc1cc(NS(=O)(=O)c2ccc(OC)c(C)c2C)c(OC)cc1Cl`, the IC50 was 16.8 µM. Next, `CCn1c(=N)n(CC(=O)C23CC4CC(CC(C4)C2)C3)c2ccccc21`: 13 µM; `c1ccc(CN(Cc2ccco2)C(c2ccncc2)c2nnnn2C2CCCC2)cc1` (stereo not drawn): 13.2 µM.

For the molecule `O=C(Nc1cccc(Cl)c1)Nc1nccs1`, the IC50 is 11 µM. Next, `CC(C)Cn1c(=O)c(C(=O)Nc2ccncc2)c(O)c2ccccc21`: 3.34 µM; `CN1CCCN(C(=O)Cc2c(Cl)cccc2Cl)c2nc3ccccc3nc21`: 13.1 µM. The figure for `CC1CCN(c2oc(-c3ccccc3F)nc2C#N)CC1` is 19.2 µM; for `COC(=O)c1[nH]c2ccc(C)cc2c1NS(=O)(=O)c1ccc(F)cc1` it is 6.58 µM. With `c1ccc(CSc2nnc(-c3ccco3)c(-c3ccco3)n2)cc1`, the 50% inhibitory concentration (IC50) was 11.1 µM. On to `CC1CC(C)CN(c2ncnc3c2cnn3Cc2ccc(Cl)cc2)C1` (stereo not drawn), for which the IC50 was 6.08 µM. The figure for `CN1/C(=C\C(=O)COc2ccc3c(c2)OCO3)C(C)(C)c2ccccc21` is 11.2 µM; for `CCCCOc1ccccc1Cn1c(=O)oc2ccc(C)cc21` it is 16.4 µM.

In the case of `CCCn1nnc(NC(=O)COc2ccc(C3CCCCC3)cc2)n1`, the half-inhibitory concentration (IC50) was 9.4 µM. Next, `CCCOc1ccccc1C1CC(=O)Nc2cc3c(cc21)OCCO3` (stereo not drawn): 24.1 µM; `COc1ccc2[nH]c(=O)c(CN(C(=O)NC3CCCCC3)C3CCCCC3)cc2c1`: 19.4 µM. As to `O=C(CSc1ncn(-c2ccccc2)n1)Nc1nc2c(s1)CCCC2`, the IC50 is 16.9 µM.

Regarding `O=C(NCc1ccco1)c1cnn2c1NC(c1ccc(Br)cc1)CC2C(F)(F)F` (stereo not drawn), the IC50 is 12.8 µM. Next, `CCc1c(C)nc2cc(-c3cc(OC)cc(OC)c3)nn2c1N1CCCC1`: 25.5 µM. The figure for `CSc1ccc(-c2cc(=O)c3ccccc3o2)cc1` is 42.1 µM; for `COc1ccc2[nH]c3c(=O)n(CCCCC(=O)N4CCC(C(N)=O)CC4)c(=S)[nH]c3c2c1` it is 10.7 µM; for `COC(=O)c1ccccc1NC(=O)N1c2ccccc2CC1C` (stereo not drawn) it is 14.1 µM. Turning to `CC(C)Cc1cc(C(=O)Nc2cc(Br)ccc2O)no1`, the IC50 was 5.72 µM.

For `Cc1cccc2cc(C(c3nnnn3CC3CCCO3)N3CCc4ccccc4C3)c(=O)[nH]c12` (stereo not drawn), the IC50 was 35.4 µM. The figure for `CCSCC1COC(c2cccn2Cc2ccc(C)cc2)=N1` (stereo not drawn) is 39.4 µM.

On to `Clc1ccc2nc(CN3CCCc4ccccc43)cn2c1`, for which the IC50 was 25.8 µM. For the molecule `COC(=O)c1[nH]c2ccc(C)cc2c1NS(=O)(=O)c1ccc(F)c(C)c1`, the IC50 was 1.75 µM. Next, `O=C(c1ccc2c(=O)n(C3CCCC3)c(=S)[nH]c2c1)N1CCN(C2CCCCC2)CC1`: 15 µM; `COc1ccc(-c2cc3nc4c(c(N5CCC6(CC5)OCCO6)n3n2)CCCC4)cc1`: 28.8 µM.
